In brackets after ≈: the same amount, converted by molar mass.
Legend:
[1] = test system: E. granulosus protoscoleces; experiment: Protoscolicidal; type: cell-based; conditions: Echinococcus granulosus; for IC50: read-out: IC50 protoscolicidal activity; for viability at 25 µg/mL / viability at 50 µg/mL / viability at 75 µg/mL / viability at 100 µg/mL / viability at 125 µg/mL: read-out: viability of protoscoleces
Summary of the method: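 Protoscoleces came from hydatid cysts of naturally infected sheep, settled without centrifugation, washed three times in HBSS, and cultured in RPMI 1640 (12 mM HEPES, glutamine, antibiotics, amphotericin B, 10 % FCS, glucose). Within 10 days, ~500 protoscoleces in 20 ml medium received test compound at 25–125 µg/ml; DMSO control. Viability was scored by motility and 0.1 % trypan blue exclusion in 10 random fields (10X). Triplicate; IC50 by nonlinear regression.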

[2] = test system: HepG2 cells; experiment: In-vitro cytotoxicity MTT assay on HepG2 cell line; type: cell-based, human; conditions: 125 μg/ml, third day
Summary of the method: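 HepG2 monolayers in phenol-red-free DMEM with 10 % FCS, penicillin and streptomycin, grown 48 h at 37 °C/5 % CO2 to confluency. Test compound in DMSO at 25, 50, 75, 100, 125 µg; medium-only negative control with matched DMSO. After 48 h at 37 °C, MTT (5 mg/mL) added for 4 h, then DMSO-dissolved formazan read at 570/655 nm. Triplicate; viability relative to untreated cells.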

[3] = test system: protoscoleces and metacestodes of Echinococcus granulosus; conditions: cited from earlier work

## CCCCCc1ccc(C(=O)Nc2ccc(C)cc2)cc1 [Compound 18, 4-pentyl-N-p-tolylbenzamide]
[1]
  IC50: 45 µg/mL (≈ 160 µM)
  viability at 25 µg/mL: 63.3%
  viability at 50 µg/mL: 49.6%
  viability at 75 µg/mL: 38.3%
  viability at 100 µg/mL: 29%
  viability at 125 µg/mL: 21%
[2]
  cell survival rate of HepG2: approximately 54%

## Cc1ccc(NC(=O)c2ccc(OC(F)(F)F)cc2)cc1 [Compound 16, N-p-tolyl-4-(trifluoromethoxy)benzamide]
[1]
  IC50: 66.5 µg/mL (≈ 225 µM)
  viability at 25 µg/mL: 72.6%
  viability at 50 µg/mL: 62.6%
  viability at 75 µg/mL: 45.3%
  viability at 100 µg/mL: 39.6%
  viability at 125 µg/mL: 30%
[2]
  cell survival rate of HepG2: 38%

## Cc1ccc(NC(=O)c2cc([N+](=O)[O-])cc([N+](=O)[O-])c2)cc1 [Compound 6, 3,5-dinitro-N-p-tolylbenzamide]
[1]
  IC50: 77 µg/mL (≈ 256 µM)
  viability at 25 µg/mL: 72.6%
  viability at 50 µg/mL: 66.6%
  viability at 75 µg/mL: 53.6%
  viability at 100 µg/mL: 43%
  viability at 125 µg/mL: 32.3%
[2]
  cell survival rate of HepG2: 36%

## Cc1ccc(NC(=O)c2cccc3ccccc23)cc1 [Compound 10, N-p-tolyl-1-naphthamide]
[1]
  IC50: 29.5 µg/mL (≈ 113 µM)
  viability at 25 µg/mL: 47.3%
  viability at 50 µg/mL: 20%
  viability at 75 µg/mL: 10.3%
  viability at 100 µg/mL: 0%
  viability at 125 µg/mL: 0%
[2]
  cell survival rate of HepG2: 40%

## CC(=O)Oc1ccccc1C(=O)Nc1ncc([N+](=O)[O-])s1 [Nitazoxanide]
[3]
  antiechinococcal activity: potent antiechinococcal activity

## Cc1ccc(NC(=O)c2c(F)c(F)c(F)c(F)c2F)cc1 [Compound 20, 2,3,4,5,6-pentafluoro-N-p-tolylbenzamide]
[1]
  IC50: 39.5 µg/mL (≈ 131 µM)
  viability at 25 µg/mL: 54.3%
  viability at 50 µg/mL: 50.6%
  viability at 75 µg/mL: 18.3%
  viability at 100 µg/mL: 9.6%
  viability at 125 µg/mL: 0%
[2]
  cell survival rate of HepG2: 32%

From article PMC11130662 (Heliyon, 2024)
